Screening data deposited in PubChem BioAssay by Johns Hopkins Ion Channel Center.
KCNK9 inh-1: KCNK9 potassium channel inhibitors, primary screen, HEK293 cells, thallium flux; FluxOR thallium flux fluorescence; hits give low values; B-score at 10 µM; 1.2% of 310,000 active; AID 488922, 2010;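 active = ratio B-score over 3 SD below the library mean, with starting fluorescence within 5 SD of its mean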;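 note: negative B-score means less thallium flux so channel inhibition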
KCNQ1 pot: potentiators or activators of KCNQ1 channel, primary screen, cell-based, thallium flux, high-throughput | Potassium voltage-gated channel subfamily KQT member 1 (Homo sapiens), P51787 | CHO-K1 KCNQ1, thallium flux FluxOR fluorescence; hits give high values | B-score at 10 µM | 0.35% of 310,000 active | AID 2648, 2010;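 active = fluorescence ratio B-score, a plate-corrected score, at least three library SD, with initial intensity B-score within 5 SD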
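Schedule – 37 °C overnight plating, 90-min dark dye load, 20-min compound pretreatment · System – stable KCNQ1 CHO-K1 line · Probe or stimulus – thallium- and potassium-containing depolarizing buffer · Measured by – kinetic FluxOR fluorescence, 10 s baseline plus 110 s post-stimulus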
KCNK3 inh: human KCNK3 channel inhibitors, primary screen, CHO cells, FluxOR thallium flux, B-score | 0.84% of 340,000 active | FluxOR fluorescence; hits give low values | B-score at 10 µM | AID 602410, 2012 | Potassium channel subfamily K member 3 (Homo sapiens), O14649;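 active = B-score under library mean minus 4 SD, starting fluorescence ratio at most library mean plus 5 SD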;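 note: more negative B-score means stronger inhibition of thallium flux through KCNK3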
Kir21 block: inhibitors of mouse Kir2.1 inward-rectifier potassium channel; HEK293-Kir2.1, FluxOR thallium flux fluorescence; hits give low values; B-score at 10 µM; 0.85% of 310,000 active;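 active = fluorescence ratio B-score at or below minus 3 SD of library scores, with starting-brightness B-score within 2 SD, cut at about -4.2 in these data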;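 note: channel flux triggered by added potassium and thallium sulfate stimulus; B-score of peak minus minimum fluorescence over baseline after thallium stimulus; more negative B-score means stronger Kir2.1 block with less thallium influx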
Target sequence (P35561 whole entry, looked up): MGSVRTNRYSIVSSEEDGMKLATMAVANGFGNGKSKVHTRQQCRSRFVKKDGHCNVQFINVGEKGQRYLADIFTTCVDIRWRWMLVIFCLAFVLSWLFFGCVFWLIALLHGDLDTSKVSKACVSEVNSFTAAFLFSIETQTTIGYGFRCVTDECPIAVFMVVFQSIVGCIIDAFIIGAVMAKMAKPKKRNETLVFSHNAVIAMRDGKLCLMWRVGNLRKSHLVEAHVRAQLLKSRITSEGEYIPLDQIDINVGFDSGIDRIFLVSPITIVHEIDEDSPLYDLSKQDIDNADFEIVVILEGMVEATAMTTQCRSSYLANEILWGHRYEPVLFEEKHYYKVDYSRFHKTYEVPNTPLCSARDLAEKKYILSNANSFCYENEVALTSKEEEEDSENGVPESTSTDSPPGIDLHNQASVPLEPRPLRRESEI
hERG protect: hERG rescue from dofetilide block, primary screen, cell-based, CHO-hERG, FluxOR thallium flux, dofetilide IC70. activation (rescue from dofetilide block), less the hit threshold, % at 10 µM. dofetilide IC70 present. 0.51% of 310,000 active. Voltage-gated inwardly rectifying potassium channel KCNH2 (Homo sapiens), Q12809;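 active = activation above the mean of controls blocked by dofetilide plus 5 SD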;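 note: thallium influx through hERG after potassium depolarization seen as dye fluorescence rise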
KCNQ1 block: inhibitors of human KCNQ1 channel, primary screen, cell-based, thallium flux, high-throughput; Potassium voltage-gated channel subfamily KQT member 1 (Homo sapiens), P51787; 1.3% of 310,000 active; CHO-K1 KCNQ1, FluxOR thallium flux fluorescence; hits give high values; B-score at 10 µM;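 active = compounds whose thallium flux B-score, printed positive for inhibition, exceeds three library SD while starting fluorescence stays within three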;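 note: channel opened by potassium depolarization with thallium stimulus after 20 min compound exposure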
hERG inh: hERG channel inhibition, counter-screen for Kir2.1 inhibitor project, cell-based, thallium flux; shares compounds with Kir21 block; hERG-expressing cells; inhibition, % at 10 µM; 20% of 320 active;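 note: host cells are CHO cells stably expressing hERG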
KCNK9 inh-2: KCNK9 channel inhibition, selectivity assay for Kir2.1 inhibitor project, cell-based | shares compounds with Kir21 block | KCNK9-expressing cells, ion flux inhibition | inhibition, % at 10 µM | 5% of 320 active | AID 2329, 2010
Kir2-1 patch inh: mouse Kir2.1 channel blockers, Kir2.1 inhibitor project, cell-based, secondary, automated electrophysiology | inhibition, % at 25 µM | 71% of 320 active | Kir2.1 cells, automated patch-clamp current inhibition | shares compounds with Kir21 block | AID 463252, 2010
* hit, by the source's call; i = inactive; nt = not tested or not shown. Most compounds without a hit are left out; they make up all but 3.7% or so of the library. Unless noted, the rule behind the calls is not given here.

SMILES | KCNK9 inh-1 | KCNQ1 pot | KCNK3 inh | Kir21 block | hERG protect | KCNQ1 block | others
CCc1ccc(CNCCc2c[nH]c3ccccc23)cc1 | i | i | i | -15* | -10 | i | hERG inh=53%*;KCNK9 inh-2=i;Kir2-1 patch inh=60%*
CC=C(CC)C1(CCC)C(=O)NC(=S)NC1=O | nt | nt | i | nt | nt | nt
CC/C(=C\C=C\[C@@H]1C=C[C@@H]2CCC[C@H]2[C@@H]1C(=O)c1ccc[nH]1)[C@@H]1O[C@@H]([C@@H](C)C(=O)O)CC[C@@H]1C | i | 38* | nt | -0.5 | 74* | i
COCCCNP1(=O)OCC(C)([N+](=O)[O-])CO1 (stereo not drawn) | nt | nt | i | nt | nt | nt
CC(C)(C#CCCCCC#CC(C)(C)[N+](C)(C)C)[N+](C)(C)C | i | i | nt | -0.11 | -7 | i
c1ccc(CC(NCc2ccco2)c2ccccc2)cc1 (stereo not drawn) | i | i | i | -3.8 | -15 | 6*
c1ccc2c(c1)[IH]c1ccccc1-2 | nt | nt | i | nt | nt | nt
COc1ccc(CCNCc2cccn2C)cc1 | i | i | i | 0.51 | -6 | i
CCN1CCN(Cc2ccc(C)cc2)CC1 | i | i | i | 1.9 | -4 | i
Cn1c(NN=O)nc2ccccc21 | i | i | i | -2.3 | 0 | i
N#Cc1ncc(N=Cc2ccc(N(CCCl)CCCl)cc2)s1 | nt | nt | i | nt | nt | nt
C/C(=N\Nc1cccc2ccccc12)c1c(O)n(Cc2ccccc2)c(=O)[nH]c1=O | -7.2* | i | i | 1.4 | -1 | i
Cc1cccc(CN2CCN(Cc3ccc(Cl)cc3)CC2)c1 | i | i | i | -12* | -11 | i
CC(=O)c1ccc(NC2=NCCCS2)cc1 | i | i | i | 0.27 | -6 | i
O=S(=O)(c1ccc(F)cc1)N1CCCCC1c1cccnc1 (stereo not drawn) | i | i | i | -4.9* | -6 | i
CCCCCc1nc2c(c(=O)c3ccccc3n2C)c(=O)n1C1CCCCCC1 | i | i | i | 0.58 | -22 | i
CC1OC(OC2C=C3CCC4C(CCC5(C)C(c6ccc(=O)oc6)CCC45O)C3(C)CC2)C(O)C(OC2OC(CO)C(O)C(O)C2O)C1O (stereo not drawn) | nt | nt | i | nt | nt | nt
CC(C)C(=O)c1cn(Cc2ccc(C#N)cc2)c2ccccc12 | -6.9* | i | i | 1.3 | -6 | i
COC1CCC(OC2CC(C3(C)CCC4(CC(O)C(C)C(C(C)/C=C(\C)C(=O)C(C)CC(C)C(=O)O)O4)O3)OC3(OC(C4OC(O)(CO)C(C)CC4C)CC3C)C2C)OC1C (stereo not drawn) | nt | nt | i | nt | nt | nt
COc1ccc(CN2Cc3cnnn3-c3ccccc3C2C)cc1 (stereo not drawn) | nt | nt | i | nt | nt | nt
O=c1c2ccccc2nc(-c2ccoc2)n1-c1ccccc1 | i | i | i | 1.1 | -10 | i
O=c1cccc2n1CC1CC2CN(Cc2cccc(Cl)c2Cl)C1 (stereo not drawn) | i | i | i | -7.8* | -11 | i
COc1ccc(CNCCc2ccccc2F)c(OC)c1C | i | i | i | -5.5* | -5 | i
COC(=O)C1=C(c2ccc(Cl)c(C(F)(F)F)c2)C[C@@H]2CC[C@H]1N2C(=O)N1CCC(C)CC1 | nt | nt | i | nt | nt | nt
Cc1ccc(CN2CCN(Cc3ccccc3F)CC2)cc1 | i | i | i | -11* | -9 | i | hERG inh=i;KCNK9 inh-2=i;Kir2-1 patch inh=58%*
SMILES | KCNK9 inh-1 | KCNQ1 pot | KCNK3 inh | Kir21 block | hERG protect | KCNQ1 block | others
COc1cc2c(cc1OC)C13CCN4CC5=CCOC(CC(=O)O)C(C5CC41)C3N2 (stereo not drawn) | nt | nt | i | nt | nt | nt
CC(C)Oc1cccc(C(=O)C2CCCN(Cc3ccon3)C2)c1 (stereo not drawn) | i | i | i | 0.05 | -14 | i
CN(C)CCOC(=O)c1cn(Cc2ccccc2)c2ccccc12 | i | i | i | -7* | -3 | i | hERG inh=53%*;KCNK9 inh-2=i;Kir2-1 patch inh=33%*
COc1c(C=C2C(=O)NC(=O)NC2=O)c(CCN(C)C(=O)c2ccccc2)cc2c1OCO2 | i | i | i | -4.5* | -9 | i
Cc1ccccc1N1C(=O)/C(=C/c2ccco2)C(=O)NC1=S | i | i | nt | 0.55 | 13* | i
COc1ccc(SCC2CN(C)CCC2c2ccc(F)cc2)cc1 (stereo not drawn) | i | i | i | -4.8* | -13 | i
COc1ccc(Br)cc1CNCCc1ccc2c(c1)OCO2 | i | i | i | -4.5* | -6 | i
Cc1ccc(CN2CCSc3ccc(C(=O)N4CCC5(CC4)OCCO5)cc32)cc1 | i | i | i | -0.73 | -10 | i
CCC1(CCc2ccncc2)C(=O)NC(=O)NC1=O | i | i | i | 0.18 | -3 | i
CCc1cccc(CC)c1NC(=S)N1CC2CC(C1)c1cccc(=O)n1C2 (stereo not drawn) | i | i | i | 0.65 | -6 | i
Fc1ccc(C(OCCN2CCCC2)c2ccc(Br)cc2)cc1 (stereo not drawn) | i | i | i | -8.4* | -18 | i | hERG inh=70%*;KCNK9 inh-2=i;Kir2-1 patch inh=i
COc1ccc2c(c1)C(c1ccc(N(CCCl)CCCl)cc1)=NCC2 | nt | nt | -8.7* | nt | nt | nt
O=C(c1cc(C(=O)NCc2ccccc2)c(=O)n(Cc2ccccc2)c1)c1cc(Br)ccc1O | i | i | i | 1.5 | -8 | 6*
CCCCCSc1cc(OC)c(CCN(C)C)cc1OC | i | i | i | -6.3* | -11 | i | hERG inh=57%*;KCNK9 inh-2=i;Kir2-1 patch inh=56%*
OC(Cn1c2ccccc2c2ccccc21)C[n+]1cccc2ccccc21 (stereo not drawn) | i | i | i | -5.2* | -5 | i
CCOc1ccc(-c2cc(C)[n+](CCc3ccc(OC)c(OC)c3)c(-c3ccc(OCC)cc3)c2)cc1 | i | i | i | -3.2 | -28 | 10*
